In ChEMBL document CHEMBL5316292 (J Med Chem, 2023):
Active and inactive are the calls of the source. The rule behind the calls is not given here.

Tests used:
VCaP [1] = assay: Downregulation of BRD3 mRNA levels in human VCaP cells at 25 to 2500 nM incubated for 24 hrs by qRT-PCR analysis; format: functional, cell-based; conditions: dose 25-2500 nM
Procedure, shortened: (§1)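 VCaP cells grown to 50% confluence, then treated with compound or DMSO (Methods state 16 h, legend states 24 h). Total RNA isolated, cDNA made from 1 µg RNA, SYBR Green qPCR run in triplicate. Expression by ΔΔCt, normalised to GAPDH. Three independent experiments, SEM.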

[2] = biological target: T1, Bromodomain-containing protein 4 (Homo sapiens, UniProt O60885); assay: Induction of BRD4 degradation in human MDA-MB-231 cells at 10 uM by immunoblotting analysis; format: cell-based; conditions: time 8.0 hrs
[3] = biological target: T1, Bromodomain-containing protein 4; assay: Induction of BRD4 degradation in human MDA-MB-231 cells assessed as decrease in BET half life at 10 uM incubated for 8 hrs in presence of cycloheximide by immunoblotting analysis; format: cell-based
Procedure, shortened: (§2)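 MDA-MB-231 time-course. Cells given 50 µg/mL cycloheximide plus DMSO, or 50 µg/mL cycloheximide plus 10 µM compound. RIPA lysates immunoblotted for BRD2, BRD3 and BRD4 with GAPDH as control.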

VCaP [4] = assay: Downregulation of BRD4 mRNA levels in human VCaP cells at 25 to 2500 nM incubated for 24 hrs by qRT-PCR analysis; format: functional, cell-based; conditions: dose 25-2500 nM; procedure, shortened: as §1
[5] = biological target: T2, Bromodomain-containing protein 3 (Homo sapiens, UniProt Q15059); assay: Induction of BRD3 degradation in human MDA-MB-231 cells at 10 uM incubated for 8 hrs in presence of MG132 by immunoblotting analysis; format: cell-based
Target sequence in this assay (Q15059 2-726 limits assumed): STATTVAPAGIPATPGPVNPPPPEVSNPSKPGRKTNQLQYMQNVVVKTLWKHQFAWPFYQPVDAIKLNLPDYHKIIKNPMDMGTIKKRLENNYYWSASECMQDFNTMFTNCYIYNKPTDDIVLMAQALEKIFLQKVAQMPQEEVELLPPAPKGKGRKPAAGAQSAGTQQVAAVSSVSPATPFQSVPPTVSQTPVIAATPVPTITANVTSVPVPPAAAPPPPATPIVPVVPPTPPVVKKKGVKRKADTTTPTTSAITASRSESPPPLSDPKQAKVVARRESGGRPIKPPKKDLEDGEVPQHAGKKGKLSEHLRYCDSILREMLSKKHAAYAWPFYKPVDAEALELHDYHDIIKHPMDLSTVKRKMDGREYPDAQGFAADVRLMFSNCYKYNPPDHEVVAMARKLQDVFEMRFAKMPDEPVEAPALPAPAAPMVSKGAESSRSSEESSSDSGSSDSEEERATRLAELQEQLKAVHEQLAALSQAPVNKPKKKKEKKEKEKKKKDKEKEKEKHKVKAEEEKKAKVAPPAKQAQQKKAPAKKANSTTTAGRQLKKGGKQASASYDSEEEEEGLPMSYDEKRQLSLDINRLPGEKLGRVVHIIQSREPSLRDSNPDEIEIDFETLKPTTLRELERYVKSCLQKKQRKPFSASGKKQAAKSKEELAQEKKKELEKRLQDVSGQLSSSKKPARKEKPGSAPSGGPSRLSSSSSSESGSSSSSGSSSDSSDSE

PC-3 = assay: Antiproliferative activity against androgen-insensitive human PC-3 cells assessed as reduction in cell viability measured after 72 hrs by MTS assay; format: functional, cell-based; conditions: PC-3, 72 h
Procedure, shortened: (§3)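 MTS viability assay run in triplicate wells. Serial dilutions in DMSO were given, with DMSO as negative control and doxorubicin as positive control, and incubated 72 h. MTS reagent was added for 2 h and absorbance read at 490 nm. % cytotoxicity = (A_medium − A_treatment)/A_medium × 100. EC50 ± SD was taken from dose-response curves of at least three independent experiments.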

[6] = biological target: T2, Bromodomain-containing protein 3; assay: Binding affinity to human partial length BRD3 BD2 (G306 to P416 residues) expressed in bacterial expression system using H4K5acIC8acK12acK16ac-biotinylated peptide as substrate preincubated for 30 mins followed by substrate addition by AlphaScreen assay
Procedure, shortened: (§4)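 AlphaScreen. Biotinylated H4K5acK8acK12acK16ac peptide added at equal concentration to protein for 30 min. Donor and acceptor beads (25 µg/mL each) added, ≥1 h in the dark. Triplicate, curve-fitted, SEM.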
Target sequence in this assay (Q15059 whole entry): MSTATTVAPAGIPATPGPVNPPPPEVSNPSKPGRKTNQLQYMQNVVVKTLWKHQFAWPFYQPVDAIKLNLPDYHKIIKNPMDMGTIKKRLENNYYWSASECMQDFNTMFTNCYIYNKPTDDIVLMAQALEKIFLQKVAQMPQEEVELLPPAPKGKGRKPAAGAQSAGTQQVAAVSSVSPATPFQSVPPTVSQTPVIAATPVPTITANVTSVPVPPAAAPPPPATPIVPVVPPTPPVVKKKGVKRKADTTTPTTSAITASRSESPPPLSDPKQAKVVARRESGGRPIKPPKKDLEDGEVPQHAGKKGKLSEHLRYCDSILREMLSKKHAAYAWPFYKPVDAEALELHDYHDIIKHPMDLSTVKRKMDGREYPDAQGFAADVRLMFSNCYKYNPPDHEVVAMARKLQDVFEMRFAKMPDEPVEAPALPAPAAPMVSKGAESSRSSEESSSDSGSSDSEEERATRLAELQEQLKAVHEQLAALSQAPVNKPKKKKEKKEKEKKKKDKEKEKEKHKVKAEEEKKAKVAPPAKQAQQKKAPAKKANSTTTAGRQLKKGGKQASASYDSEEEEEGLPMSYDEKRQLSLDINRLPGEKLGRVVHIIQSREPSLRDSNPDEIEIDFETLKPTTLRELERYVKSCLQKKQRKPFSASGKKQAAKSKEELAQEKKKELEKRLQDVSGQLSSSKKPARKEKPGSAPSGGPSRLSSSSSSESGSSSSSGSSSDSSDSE

DU-145 = assay: Antiproliferative activity against AR-negative human DU-145 cells assessed as reduction in cell viability measured after 72 hrs by MTS assay; conditions: DU-145, 72 h
LNCaP = assay: Antiproliferative activity against androgen-sensitive human LNCaP cells assessed as reduction in cell viability measured after 72 hrs by MTS assay; format: functional, cell-based; procedure, shortened: as §3
[7] = biological target: T3, Bromodomain testis-specific protein (Homo sapiens, UniProt Q58F21); assay: Binding affinity to human partial length BRDT BD2 (K250 to E382 residues) expressed in bacterial expression system using H4K5acIC8acK12acK16ac-biotinylated peptide as substrate preincubated for 30 mins followed by substrate addition by AlphaScreen assay; procedure, shortened: as §4
VCaP [8] = assay: Downregulation of BRD2 mRNA levels in human VCaP cells at 25 to 2500 nM incubated for 24 hrs by qRT-PCR analysis; format: functional, cell-based; conditions: dose 25-2500 nM; procedure, shortened: as §1
[9] = biological target: T2, Bromodomain-containing protein 3; assay: Binding affinity to 6His-tagged BRD3-BD1 (unknown origin) by MST assay
Procedure, shortened: (§5)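 His6-tagged BD (80 nM) after size-exclusion, labelled 1:1 with 10 nM Red-tris-NTA in PBST (0.05% Tween-20) for 30 min at room temperature, then centrifuged. Mixed with an equal volume of serially diluted compound. Thermophoresis read at 40% LED/MST power. Triplicate data curve-fitted, error as SEM.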
Target sequence in this assay (Q15059 whole entry): as above

[10] = biological target: T1, Bromodomain-containing protein 4; assay: Binding affinity to human partial length BRD4 BD2 (K333 to E460 residues) expressed in bacterial expression system using H4K5acIC8acK12acK16ac-biotinylated peptide as substrate preincubated for 30 mins followed by substrate addition by AlphaScreen assay
[11] = biological target: T2, Bromodomain-containing protein 3; assay: Induction of BRD3 degradation in human MDA-MB-231 cells at 10 uM by immunoblotting analysis; format: cell-based; conditions: time 8.0 hrs
Target sequence in this assay (Q15059 2-726 limits assumed): as the sequence (Q15059 2-726 limits assumed) above

[12] = biological target: T2, Bromodomain-containing protein 3; assay: Binding affinity to human partial length BRD3 BD1 (P24 to E144 residues) expressed in bacterial expression system using H4K5acIC8acK12acK16ac-biotinylated peptide as substrate preincubated for 30 mins followed by substrate addition by AlphaScreen assay; procedure, shortened: as §4
Target sequence in this assay (Q15059 whole entry): as the sequence (Q15059 whole entry) above

[13] = biological target: T4, Bromodomain-containing protein 2 (Homo sapiens, UniProt P25440); assay: Induction of BRD2 degradation in human MDA-MB-231 cells assessed as decrease in BET half life at 10 uM incubated for 8 hrs in presence of cycloheximide by immunoblotting analysis; format: cell-based; procedure, shortened: as §2
Target sequence in this assay (P25440 whole entry, looked up, the tested form may be a part): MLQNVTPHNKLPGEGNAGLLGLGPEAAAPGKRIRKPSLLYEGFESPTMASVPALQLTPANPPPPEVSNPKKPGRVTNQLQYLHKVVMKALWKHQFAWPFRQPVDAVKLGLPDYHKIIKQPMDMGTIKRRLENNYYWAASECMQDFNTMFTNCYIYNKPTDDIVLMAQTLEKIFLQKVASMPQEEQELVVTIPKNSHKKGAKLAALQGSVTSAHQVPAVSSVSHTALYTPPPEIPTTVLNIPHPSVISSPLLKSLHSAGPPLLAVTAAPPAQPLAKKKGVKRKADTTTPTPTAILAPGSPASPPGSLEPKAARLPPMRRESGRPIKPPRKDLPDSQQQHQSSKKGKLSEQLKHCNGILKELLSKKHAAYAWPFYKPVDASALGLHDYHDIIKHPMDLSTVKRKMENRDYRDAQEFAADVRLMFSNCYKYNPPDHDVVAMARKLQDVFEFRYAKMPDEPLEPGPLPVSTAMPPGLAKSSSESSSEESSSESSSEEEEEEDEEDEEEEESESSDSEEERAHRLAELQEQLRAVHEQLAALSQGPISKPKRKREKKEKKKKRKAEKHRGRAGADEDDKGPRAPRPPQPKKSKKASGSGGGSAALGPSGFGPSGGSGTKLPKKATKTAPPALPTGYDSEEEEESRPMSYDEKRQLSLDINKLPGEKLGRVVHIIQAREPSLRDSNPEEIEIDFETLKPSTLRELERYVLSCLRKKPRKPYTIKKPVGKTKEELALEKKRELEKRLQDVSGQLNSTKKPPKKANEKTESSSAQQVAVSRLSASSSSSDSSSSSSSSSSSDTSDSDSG

[14] = biological target: T4, Bromodomain-containing protein 2; assay: Binding affinity to human partial length BRD2 BD2 (E348 to D455 residues) expressed in bacterial expression system assessed as change in melting temperature at 50 uM at 20 to 85 degreeC by SYPRO orange staining based thermal shift assay
Procedure, shortened: (§6)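 DSF thermal shift. 10 µM BD in 50 mM HEPES, 500 mM NaCl pH 7.5, with 50 µM compound or DMSO-matched control and 1:1000 Sypro Orange (ex 465/em 590 nm). Ramp 20–85 °C at 0.03 °C/s. Tm taken as the midpoint between fluorescence max and min. At least three independent experiments, SEM in °C.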
Target sequence in this assay (P25440 whole entry, looked up, the tested form may be a part): as above

[15] = biological target: T2, Bromodomain-containing protein 3; assay: Binding affinity to human partial length BRD3 BD1 (P24 to E144 residues) expressed in bacterial expression system assessed as change in melting temperature at 50 uM at 20 to 85 degreeC by SYPRO orange staining based thermal shift assay; procedure, shortened: as §6
Target sequence in this assay (Q15059 2-726 limits assumed): as the sequence (Q15059 2-726 limits assumed) above

[16] = biological target: T4, Bromodomain-containing protein 2; assay: Induction of BRD2 degradation in human MDA-MB-231 cells incubated for 16 hrs by immunoblotting analysis; format: cell-based
Procedure, shortened: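 MDA-MB-231 or PC-3 cells at 50% confluence in DMEM/10% FBS/pen-strep, treated 16 h with doses falling tenfold from 10 µM to 1 nM. RIPA lysates immunoblotted for BRD2, BRD3 and BRD4 with GAPDH as control. DC50 derived from band densitometry. SEM, n = 2.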
Target sequence in this assay (P25440 whole entry, the tested form may be a part): as the sequence (P25440 whole entry, looked up, the tested form may be a part) above

[17] = biological target: T2, Bromodomain-containing protein 3; assay: Induction of BRD3 degradation in human MDA-MB-231 cells assessed as decrease in BET half life at 10 uM incubated for 8 hrs in presence of cycloheximide by immunoblotting analysis; format: cell-based; procedure, shortened: as §2
Target sequence in this assay (Q15059 2-726 limits assumed): as the sequence (Q15059 2-726 limits assumed) above

[18] = biological target: T2, Bromodomain-containing protein 3; assay: Binding affinity to 6His-tagged BRD3-BD2 (unknown origin) by MST assay; procedure, shortened: as §5
Target sequence in this assay (Q15059 whole entry): as the sequence (Q15059 whole entry) above

[19] = biological target: T3, Bromodomain testis-specific protein; assay: Binding affinity to human partial length BRDT BD1 (N21 to E137 residues) expressed in bacterial expression system using H4K5acIC8acK12acK16ac-biotinylated peptide as substrate preincubated for 30 mins followed by substrate addition by AlphaScreen assay; procedure, shortened: as §4

CC(=O)OC[C@]12CC[C@H]3[C@@H](C[C@H]4O[C@]45CC=CC(=O)[C@]35C)[C@]1(O)CC[C@@]2(O)[C@@](C)(O)[C@H]1CC(C)=C(C)C(=O)O1
Activity (VCaP [1]): inactive
Activity [2]: Active
Activity [3]: Active
Activity (VCaP [4]): inactive
Activity [5]: inactive
EC50 (PC-3): 63 nM
IC50 [6]: 108 nM
EC50 (DU-145): 263 nM
EC50 (LNCaP): 21.6 nM
IC50 [7]: 119 nM
Activity (VCaP [8]): inactive
Kd [9]: 14.1 nM
IC50 [10]: 142 nM
Activity [11]: Active
IC50 [12]: 7.11 nM
Activity [13]: Active
ΔTm [14]: 8.23 °C
ΔTm [15]: 12.5 °C
DC50 [16]: > 10000 nM
Activity [17]: Active
Kd [18]: 149 nM
IC50 [19]: 403 nM
